Laboratory results: ChEMBL document CHEMBL1131132, “Acetylcholinesterase inhibitors: synthesis and structure-activity relationships of omega-[N-methyl-N-(3-alkylcarbamoyloxyphenyl)- methyl]aminoalkoxyheteroaryl derivatives” (J Med Chem, 1998)

Legend:
Acetylcholinesterase = molecular target: T1, Acetylcholinesterase (Rattus norvegicus, UniProt P37136); experiment: Inhibitory concentration against rat brain acetylcholinesterase AChE
T1 sequence (P37136 whole entry): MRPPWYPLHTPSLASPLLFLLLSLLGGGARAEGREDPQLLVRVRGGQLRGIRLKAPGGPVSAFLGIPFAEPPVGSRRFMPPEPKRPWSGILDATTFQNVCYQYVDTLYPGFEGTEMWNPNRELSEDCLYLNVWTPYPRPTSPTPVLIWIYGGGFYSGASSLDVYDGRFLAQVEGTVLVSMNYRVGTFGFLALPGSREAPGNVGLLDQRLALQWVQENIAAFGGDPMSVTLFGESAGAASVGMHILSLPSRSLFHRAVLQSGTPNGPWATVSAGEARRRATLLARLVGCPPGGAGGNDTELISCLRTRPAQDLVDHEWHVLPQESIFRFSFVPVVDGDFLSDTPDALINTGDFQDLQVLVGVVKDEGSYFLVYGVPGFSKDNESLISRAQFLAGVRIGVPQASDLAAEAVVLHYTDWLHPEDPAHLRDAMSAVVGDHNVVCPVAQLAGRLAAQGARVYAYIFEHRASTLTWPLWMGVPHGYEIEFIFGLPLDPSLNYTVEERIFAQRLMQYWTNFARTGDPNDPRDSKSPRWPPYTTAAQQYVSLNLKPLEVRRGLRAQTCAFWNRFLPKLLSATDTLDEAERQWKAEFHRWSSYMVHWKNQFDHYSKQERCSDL
Summary of the method: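 Adult Wistar rat cerebral cortex, stored frozen, homogenized 1:200 w/v in 25 mM phosphate pH 7.4, warmed 37 °C 5 min, spun 50000g 15 min at 4 °C; pellet resuspended as AChE-enriched fraction. Compound in PBS pH 7.4 with tritiated ACh (final 0.4 mM), 15 min at 37 °C; stopped with chloroacetic acid/NaCl/NaOH; ³H-acetate extracted into isoamyl alcohol/toluene, scintillation counted.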

[1] = molecular target: Cholinesterases; ACHE & BCHE (Homo sapiens) (UniProt P06276+P22303); experiment: It is the ratio of IC50 for butyrl cholinesterase (BuChE ) to that of acetylcholinesterase (AChE); format: protein assay
Summary of the method: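 Ellman method, 0.1 M phosphate pH 8.0, 340 µM DTNB. AChE: human erythrocyte 0.035 unit/mL, 550 µM acetylthiocholine. BuChE: human serum 0.035 unit/mL, 550 µM butyrylthiocholine.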

Cholinesterases; ACHE & BCHE (Homo sapiens), sequence (P06276 whole entry, looked up): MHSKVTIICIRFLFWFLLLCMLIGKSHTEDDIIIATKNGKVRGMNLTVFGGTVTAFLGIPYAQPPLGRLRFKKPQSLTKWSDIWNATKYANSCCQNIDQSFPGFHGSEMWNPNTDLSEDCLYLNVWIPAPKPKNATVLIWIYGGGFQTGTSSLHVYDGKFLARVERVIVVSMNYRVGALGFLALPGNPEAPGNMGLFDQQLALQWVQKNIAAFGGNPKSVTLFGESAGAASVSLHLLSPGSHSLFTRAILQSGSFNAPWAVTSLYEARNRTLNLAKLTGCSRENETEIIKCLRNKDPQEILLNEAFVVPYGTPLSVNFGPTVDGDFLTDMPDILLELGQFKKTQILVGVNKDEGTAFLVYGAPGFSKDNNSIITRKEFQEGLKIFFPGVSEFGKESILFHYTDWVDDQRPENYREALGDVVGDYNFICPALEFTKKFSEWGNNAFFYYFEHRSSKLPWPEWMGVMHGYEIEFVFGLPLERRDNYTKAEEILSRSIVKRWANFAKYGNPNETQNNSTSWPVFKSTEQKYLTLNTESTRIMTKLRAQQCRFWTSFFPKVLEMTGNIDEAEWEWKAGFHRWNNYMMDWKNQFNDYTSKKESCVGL
Cholinesterases; ACHE & BCHE (Homo sapiens), sequence (P22303 whole entry, looked up): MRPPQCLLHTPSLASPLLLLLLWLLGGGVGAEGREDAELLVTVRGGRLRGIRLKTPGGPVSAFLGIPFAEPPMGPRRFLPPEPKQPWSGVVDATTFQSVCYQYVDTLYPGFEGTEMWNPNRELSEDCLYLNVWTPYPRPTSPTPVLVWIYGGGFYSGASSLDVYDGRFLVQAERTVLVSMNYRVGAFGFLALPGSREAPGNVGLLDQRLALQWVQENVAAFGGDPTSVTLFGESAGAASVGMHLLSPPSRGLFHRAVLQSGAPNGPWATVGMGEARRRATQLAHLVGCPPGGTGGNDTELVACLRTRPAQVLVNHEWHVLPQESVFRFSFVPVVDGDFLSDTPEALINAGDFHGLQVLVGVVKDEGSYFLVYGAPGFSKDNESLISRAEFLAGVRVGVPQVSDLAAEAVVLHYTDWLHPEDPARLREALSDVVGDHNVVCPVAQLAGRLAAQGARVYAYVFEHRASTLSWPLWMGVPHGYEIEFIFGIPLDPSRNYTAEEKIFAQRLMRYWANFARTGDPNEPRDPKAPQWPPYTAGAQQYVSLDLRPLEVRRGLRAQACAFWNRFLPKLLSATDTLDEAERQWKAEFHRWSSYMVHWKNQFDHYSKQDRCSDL

Compound | IC50 (Acetylcholinesterase) [nM] | Ratio [1]
CNC(=O)Oc1cccc(CN(C)CCCOc2ccc3ccc(=O)oc3c2)c1 | 1.5 | 0.6
CCCCNC(=O)Oc1cccc(CN(C)CCCOc2ccc3c(=O)c4cccnc4oc3c2)c1 | 70 | 2.7
CN(CCCOc1ccc2c(=O)c3ccccc3oc2c1)Cc1cccc(OC(=O)Nc2ccccc2)c1 | > 1000 | 71.4
CNC(=O)Oc1cccc(CN(C)CCCOc2ccc3c(=O)cc(-c4ccccc4)oc3c2)c1 | 0.6 | 8.2
CCCCCCCNC(=O)Oc1cccc(CN(C)CCCOc2ccc3ccc(=O)oc3c2)c1 | 2 | 5
CNC(=O)Oc1cccc(CN(C)CCCCCOc2ccc3c(=O)c4ccccc4oc3c2)c1 | > 100 | 101
